In the library only some 2.3% were active in any assay of this set; here they are far more common.
Rtt109 HAT inh – inhibitors of Candida albicans Rtt109/Vps75 histone acetyltransferase | Q5AAJ8 | purified Rtt109/Vps75, ThioGlo CoA-SH fluorescence, 4 h | inhibition, % at 34.9 µM | actives 0.16% (n = 330,000) | AID 540336;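 active means inhibition of at least 50% in every replicate; inconclusive means best replicate reaches 50% inhibition but some replicates fall short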
Target sequence (Q5AAJ8 whole entry, looked up): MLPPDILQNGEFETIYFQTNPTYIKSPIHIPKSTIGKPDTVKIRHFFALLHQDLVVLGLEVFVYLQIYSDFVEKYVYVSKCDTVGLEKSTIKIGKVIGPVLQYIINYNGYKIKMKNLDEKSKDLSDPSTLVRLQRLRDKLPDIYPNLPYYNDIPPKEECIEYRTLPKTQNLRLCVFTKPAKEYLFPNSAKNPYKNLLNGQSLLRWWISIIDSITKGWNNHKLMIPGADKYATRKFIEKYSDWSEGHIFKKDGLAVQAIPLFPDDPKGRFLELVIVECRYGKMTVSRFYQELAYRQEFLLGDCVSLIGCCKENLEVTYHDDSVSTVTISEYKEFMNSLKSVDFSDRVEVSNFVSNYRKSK
PfHsp90 yeast 2 – reduces growth (ATP signal) of yeast expressing P. falciparum Hsp90; S. cerevisiae expressing PfHsp90, BacTiter-Glo ATP, 48 h; yeast lacking PDR1 and PDR3 efflux regulators; actives 0.32% (n = 310,000); AID 504621; inhibition, % at 9.4 µM;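 active means every replicate shows inhibition above about 80%, whatever the replicate mean, limit read from the data; inconclusive means mean inhibition reaches the set limit but some replicate falls short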;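 further: 0% = DMSO neutral controls and 100% = 20 µM radicicol positive controls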
Arrestin-AP2 inh – blocks beta-arrestin peptide binding to AP2 adaptin. FITC-arrestin peptide / GST-AP2 beads, flow cytometry; AP2 beta2 appendage carries R879A mutation. inhibition, % at 10 µM. actives 0.31% (n = 340,000);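 active means inhibition above a set limit, near 3 SD of compounds lacking own fluorescence, cut at about 54% in these data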;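 further: plate controls were DMSO wells for no effect and 5 µM unlabelled arrestin peptide for full effect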
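System: GST-AP2 R879A glutathione beads | Also added: FITC-arrestin peptide, 50 nM | Times: 12 min plus 1 h, RT | Signal: Bead flow cytometry, FITC channel | Buffer or medium: PBS with 0.05% Tween 20 and 0.1% BSA | Read-out basis: Percent drop in bead-associated FITC signal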
PAX8 inh HTS – PAX8 transcriptional activity inhibition; actives 1.2% (n = 360,000); inhibition, % at 12.6 µM; RMG-I TPO-luciferase reporter, SteadyGlo, 24 h;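 active means mean replicate inhibition at least 60% with every replicate also reaching 60%; inconclusive means only one of the two criteria is met; inactive means mean below 60% and not all replicates reaching 60%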;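 further: luciferase light reporting Pax8 driven TPO promoter activity; plate controls were median of neutral control wells for no effect and mitoxantrone controls for full effect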
Env fusion inh – inhibitors of HIV Env-mediated cell fusion; inhibition, % at 12.3 µM; AID 651610; HeLa-JRFL Env/CEM21 cell fusion, luciferase; actives 1.1% (n = 360,000);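 active means mean replicate inhibition score of at least 50 and every replicate individually at or above 50; inconclusive means only one of the two criteria met; inactive means mean below 50 and not all replicates reaching 50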;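 further: 0% = plate neutral controls and 100% = maraviroc near 300 nM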
N-glyco inh – N-linked glycosylation inhibition; reporter increase, % at 12.5 µM; actives 0.23% (n = 360,000); D54 ERlucT glycosylation luciferase reporter, 24 h; percent of 100 nM tunicamycin response;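 active means mean luciferase reporter signal, scaled so untreated is 0 and the glycosylation-blocking control 100, at or above a set limit in every replicate; inconclusive means mean reaches the limit but not every replicate does; inactive means mean below the limit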;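 further: luciferase carries N-glycosylation sites so blocking glycosylation raises the light; 0% = median of neutral control wells and 100% = median of 100 nM tunicamycin wells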
Numbers without * were called inactive; [ ] = dose if it differs, or a comment.

For O=C(/C=C/c1ccc([N+](=O)[O-])s1)N1CCCCC1 the results were PfHsp90 yeast 2 1.0, Arrestin-AP2 inh 38.4, PAX8 inh HTS 37.3, Env fusion inh -24.8 and N-glyco inh 39.4*.
`COc1cc(C2CC(=O)c3c([nH]c(C(=O)OCCOC(C)C)c3C)C2)cc(OC)c1OC` (centres undefined) gave Rtt109 HAT inh 9.8, PfHsp90 yeast 2 3.5, Arrestin-AP2 inh 0.8, PAX8 inh HTS 35.6, Env fusion inh 55.1* and N-glyco inh -6.3.
For COc1cc(-c2coc3c(C(=O)NCc4ccc(N(C)C)cc4)cccc23)ccc1O the results were PAX8 inh HTS -28.1, Env fusion inh -1.8 and N-glyco inh 2.4.
`COc1cc(CNS(=O)(=O)c2ccc3c(c2)CC(C)N3C(=O)C2CCC2)cc(OC)c1OC` (centres undefined) gave Rtt109 HAT inh -2.7, PfHsp90 yeast 2 -23.6, Arrestin-AP2 inh 2.5, PAX8 inh HTS 19.1, Env fusion inh 56.7* and N-glyco inh -0.1.
Screening COC(=O)C1Cc2c([nH]c3ccccc23)C2CCC(=O)N12 (centres undefined) returned PAX8 inh HTS 6.8, Env fusion inh 23.0 and N-glyco inh 0.7.
Screening Cc1onc(-c2ccccc2)c1C(=O)Nc1ncc([N+](=O)[O-])s1 returned Rtt109 HAT inh 4.8, PfHsp90 yeast 2 4.4, Arrestin-AP2 inh -0.9, PAX8 inh HTS 20.4, Env fusion inh 72.4* and N-glyco inh -1.2.
`Cc1ccc2c(c1)/C(=N/OS(=O)(=O)c1ccccc1)CCS2` gave Rtt109 HAT inh 28.7, Arrestin-AP2 inh 19.0, Env fusion inh -50.6 and N-glyco inh 3.4.
COc1ccc(NC(=O)N(C)C[C@H]2Oc3ccc(NC(=O)CCCCCC(=O)Nc4ccccc4N)cc3CC(=O)N([C@H](C)CO)C[C@H]2C)cc1 was read as PAX8 inh HTS -3.3 and Env fusion inh -3.3[16.7 µM].
COc1cccc(S(=O)(=O)Nc2ccc3c(c2)OC[C@H](C)NC[C@H](C)[C@H](OC)CN(C)C3=O)c1 was read as Env fusion inh 15.9[16.7 µM].
`c1ccc(CN2CCN(c3ncnc4c3[nH]c3ccccc34)CC2)cc1` gave Rtt109 HAT inh 1.8, PfHsp90 yeast 2 1.2, Arrestin-AP2 inh -4.3 and N-glyco inh -4.8.
Screening CCN(C(=O)COC(=O)c1c2c(nc3ccccc13)/C(=C/c1ccccc1)CC(C)C2)C1CCS(=O)(=O)C1 (centres undefined) returned Rtt109 HAT inh -6.4, PfHsp90 yeast 2 -31.9, Arrestin-AP2 inh 36.5, PAX8 inh HTS 67.4* and N-glyco inh 2.5.
Screening CO[C@@H]1CN(C)C(=O)c2ccc(NC(=O)c3ccccn3)cc2OC[C@@H](C)N(Cc2ccccn2)C[C@H]1C returned PAX8 inh HTS 0.2 and Env fusion inh -13.0[16.7 µM].
Screening C[C@H](CO)N1C[C@H](C)[C@H](CN(C)S(=O)(=O)c2ccc(C#N)cc2)Oc2ncc(C#Cc3ccc(C(F)(F)F)cc3)cc2C1=O returned PAX8 inh HTS 74.3*.
`Cc1ncoc1C(=O)NC1CCCc2c1cnn2-c1cc(F)cc(F)c1` (centres undefined) gave PAX8 inh HTS 1.2, Env fusion inh 20.4 and N-glyco inh -0.7.
`N#Cc1cccc(-c2ccc3c(c2)[C@@H]2[C@@H](CCN2S(=O)(=O)c2ccc(F)cc2)[C@@H](CO)N3)c1` gave PAX8 inh HTS 75.8*.
Screening COC(=O)C[C@@H]1C=C[C@H](NC(=O)c2cnccn2)[C@@H](CO)O1 returned PAX8 inh HTS -9.4 and Env fusion inh -7.1.
O=C(C[C@H]1C[C@@H]2c3cc(NC(=O)C4CCOCC4)ccc3O[C@@H]2[C@@H](CO)O1)NCc1ccccc1F was read as PAX8 inh HTS -3.3 and Env fusion inh 82.0*[16.7 µM].
C[C@H](CO)N1C[C@H](C)[C@@H](CN(C)S(=O)(=O)c2ccccc2)Oc2c(NC(=O)Cc3ccccc3)cccc2C1=O was read as Rtt109 HAT inh -0.7, PfHsp90 yeast 2 -5.0, Arrestin-AP2 inh 5.3, PAX8 inh HTS -2.5, Env fusion inh -41.9 and N-glyco inh 27.7*.

High-throughput results deposited in PubChem by several laboratories.
